Measured values from different studies.
Compare with care: the assays were run in different laboratories.
Target: Dual specificity protein kinase CLK4 (CLK4, Homo sapiens, UniProt Q9HAZ1)

| SMILES | effect on | mode | method | concentration | quantity | result |
| --- | --- | --- | --- | --- | --- | --- |
| Cc1sc(C(=O)NC2COC2)cc1-n1cc(NC(=O)Nc2c(F)cccc2Cl)cn1 | enzyme activity | inhibitor |  | 10 µM | remaining activity | 102% |
| O=C1Nc2ccc(Cl)cc2C1=Cc1cc(Cl)c(O)c(Cl)c1 | cell-free assay |  |  | 0.5 µM | remaining signal | 60.7% |
| NS(=O)(=O)c1cc(NC(=O)Cc2ccccc2)ccc1Oc1cccc(Cl)c1 | cell-free assay |  | competition with immobilised ligand | 1 µM | remaining binding | 83% |
| COc1cc(Cl)c(C(=O)N[C@@H](CN[C@H]2CC[C@@H](N)CC2)Cc2ccc(C#N)cc2)cc1-c1ccc(CN[C@H](C)c2ccc(C)cc2)o1 | enzyme activity | inhibitor |  | 1 µM | remaining activity | 103% |
| CS(=O)(=O)Nc1cccc(-c2csc(NC(=O)CSc3nc4nccnc4c(=O)n3CCc3ccccc3)n2)c1 | enzyme activity | inhibitor |  | 10 µM | inhibition | 14% |
| CN(c1ccnc(CNc2nc(Nc3ccc4c(c3)CC(=O)N4)ncc2C(F)(F)F)n1)S(C)(=O)=O | binding |  | competition with immobilised ligand | 1 µM | remaining binding | 1.4% |
| CCN1/C(=C/C(C)=O)Sc2ccc(OC)cc21 | cell-free assay |  |  | 0.5 µM | remaining signal | 18.5% |
| Nc1ncnc2occ(-c3ccc(NC(=O)Nc4cc(C(F)(F)F)ccc4F)cc3)c12 | cell-free assay | inhibitor |  | 20 µM | remaining signal | 5.8% |
| Cn1cncc1C1=CN(c2ncnc3[nH]cnc23)CCS1 | enzyme activity | inhibitor | radiometric | 2 µM | inhibition | 84.7% |
| CS(=O)(=O)N1CCCC(NC(=O)[C@H](CCC2CCCCC2)NC(=O)c2ccc(CNc3ncnc4c3nnn4-c3ccccc3)cc2)C1 (stereo partly drawn) | cell-free assay |  | competition with immobilised ligand | 0.1 µM | remaining binding | 85% |
| CN(CCCC(F)(F)F)c1nccc(-c2cnn3ncccc23)n1 | binding |  |  | 1 µM | remaining binding | 25% |
| CNC(=O)c1cc(Oc2ccc(NC(=O)Nc3ccc(Cl)c(C(F)(F)F)c3)cc2)ccn1 | cell-free assay |  |  | 0.5 µM | remaining signal | 95.2% |
| Cc1ccc(NC(=O)c2ccc(C)c(C(F)(F)F)c2)cc1C#Cc1nn(C2CCC(O)CC2)c2ncnc(N)c12 (stereo not drawn) | cell-free assay |  |  | 10 µM | remaining signal | 58% |
| Cn1cnc(Br)c1C1=CN(c2ncnc3[nH]cnc23)CCS1 | enzyme activity | inhibitor | radiometric | 2 µM | inhibition | 98.8% |
| O=C(NC[C@@H]1[C@H]2CN(C(=O)OCc3cc(C(F)(F)F)cc(C(F)(F)F)c3)C[C@@H]12)c1ccc2[nH]nnc2c1 | cell-free assay |  | competition with immobilised ligand | 1 µM | remaining binding | 98% |
| CC(C)(C)c1nc2c(s1)c1nc(N)ncc1c1ccc(NS(=O)(=O)c3c(F)cccc3F)c(F)c12 | enzyme activity | inhibitor | radiometric | 1 µM | remaining activity | 81% |
| COc1cc(-c2cc(-c3ccc(N4CCNCC4)cc3)cnc2C)cc(OC)c1OC | enzyme activity | inhibitor |  | 1 µM | inhibition | 7% |
| CC(=O)Nc1c(C(C)=O)c(=O)n(C)c2nc(-c3ccc(Cl)cc3Cl)c(-c3ccc(Cl)cc3)cc12 | cell-free assay |  | competition with immobilised ligand | 1 µM | remaining binding | 100% |
| Cc1cnc(NC2CCOCC2)nc1-n1cnc(C(=O)NC(CN)c2cc(F)cc(Cl)c2)c1 (stereo not drawn) | enzyme activity | inhibitor | radiometric | 1 µM | remaining activity | 63% |
| O=C(Nc1cccnn1)N1CCC(=Cc2cccc(Oc3ccc(C(F)(F)F)cn3)c2)CC1 | cell-free assay |  | competition with immobilised ligand | 1 µM | remaining binding | 70% |
| CCN(CC)CCNC(=O)c1c(C)[nH]c(/C=C2\C(=O)Nc3ccc(F)cc32)c1C | cell-free assay |  |  | 0.5 µM | remaining signal | 26.3% |
